Bioassay records from PubChem BioAssay.
Rows were chosen to be rich in hits. Some 4.1% of all compounds tested hit in one or more screens of this group.
Mdm2 MdmX PPI: inhibitors of human Mdm2-MdmX association, primary screen, cell-based, luminescence, split luciferase, SaOS-2, uHTS; SaOS-2 split-luciferase Mdm2/MdmX complementation; Protein Mdm4 (Homo sapiens) + E3 ubiquitin-protein ligase Mdm2 (Homo sapiens), …; inhibition, % at 8 µM; 330,000 compounds, 3% hits;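 active = inhibition of at least 50% at 8 µM in the primary screen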
UPR XBP1 act: activators of adaptive XBP1 UPR arm, primary screen, cell-based, CHO-XBP1 luciferase reporter, luminescence, uHTS; IRE1-XBP1 UPR activation; percent of tunicamycin response, DMSO as zero; activation, % at 20 µM; 330,000 compounds, 0.33% hits; AID 463104, 2010;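 active = versus positive control, 20 µM dose yields 30% or more activation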
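Assay system: IRE1-XBP1 luciferase reporter CHO line. Input: 1000 cells/well. Buffer or medium: F12 with 10% serum. Doses: 20 µM, 1% DMSO. Times: overnight seeding at 37 °C, 6 h compound treatment at 37 °C. Technique: Steady-Glo luciferase glow luminescence, 10 min after reagent addition.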
CHOP UPR activ: activators of apoptotic CHOP UPR arm, primary screen, cell-based, CHO-CHOP luciferase reporter, luminescence, uHTS | UPR activation; percent of tunicamycin response over DMSO baseline | activation, % at 10 µM | 330,000 compounds, 0.34% hits | AID 449763, 2010;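 active = at 10 µM dose, activation of 40% or more, normalized to positive control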
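measured by = luciferase luminescence | assay system = CHO-CHOP cells, stable luciferase reporter of PERK-eIF2a-CHOP signalling | amount = 500 reporter cells seeded per well | timing = 6 h compound exposure at 37 °C after overnight seeding | controls = positive tunicamycin 10 µg/mL, negative DMSO alone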
UBC13 inh: UBC13 polyubiquitin chain formation inhibitors, primary screen, biochemical, TR-FRET, uHTS; inhibition, % at 20 µM; Ubiquitin-conjugating enzyme E2 N (Homo sapiens), P61088; 330,000 compounds, 0.47% hits; in the data active = inhibition above about 45%, passing the limit was not always enough; inconclusive = no clear call, values can overlap the other calls
Target sequence (P61088 whole entry, looked up): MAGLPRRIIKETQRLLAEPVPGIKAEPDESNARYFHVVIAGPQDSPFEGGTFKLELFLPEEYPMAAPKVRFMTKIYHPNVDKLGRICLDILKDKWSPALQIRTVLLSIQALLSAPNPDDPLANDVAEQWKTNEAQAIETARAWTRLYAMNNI
Apaf-1 inh: inhibitors of human Apaf-1 apoptosome, primary screen, biochemical, DEVD-Rh110 fluorescence, uHTS | Apoptotic protease-activating factor 1 (Homo sapiens), O14727 | reconstituted apoptosome caspase-3 activity | inhibition, % at 20 µM | 330,000 compounds, 0.71% hits; active = inhibition of at least 40% at 20 µM
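Material: cell-free apoptosome with Apaf-1, procaspase-3 and caspase-9; Buffer or medium: Hepes pH 7.5 with detergent and BSA; Reagent: cytochrome c trigger plus (Z-DEVD)2-Rh110 caspase-3 substrate; Times: compound with Apaf-1, dATP, procaspase-3 30 min, then 50 min reaction, room temperature; Technique: Rh110 fluorescence intensity.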
Casp3 UBC13 ctr: CASP3 inhibitor validation, counterassay for project on UBE2N polyubiquitination blockers, biochemical, one dose | shares compounds with UBC13 inh | Recombinant caspase-3, Caspase-Glo 3/7 luminescence, 60 min | inhibition, % at 20 µM | 1,400 compounds, 4% hits;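 active = mean inhibition across replicates above about 26%, limit read from the data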
Target sequence (P42574 whole entry, looked up): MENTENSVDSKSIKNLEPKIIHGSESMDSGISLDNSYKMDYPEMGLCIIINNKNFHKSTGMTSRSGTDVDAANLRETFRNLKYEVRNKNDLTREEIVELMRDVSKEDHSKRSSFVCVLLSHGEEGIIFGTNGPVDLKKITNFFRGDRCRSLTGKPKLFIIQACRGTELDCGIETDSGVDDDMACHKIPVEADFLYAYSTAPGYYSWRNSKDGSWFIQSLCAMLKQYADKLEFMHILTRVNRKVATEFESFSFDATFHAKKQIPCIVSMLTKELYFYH
UBC13 confirm: UBC13 polyubiquitination inhibitors, single-point retest, confirmation, biochemical, TR-FRET, single concentration | AID 488859, 2010 | 1,400 compounds, 68% hits | shares compounds with UBC13 inh | inhibition, % at 10 µM; in the data active = inhibition above about 45%; inconclusive = no clear call, values can overlap the other calls
Numbers stand for hits; . = inactive; ? = inconclusive; / = no result shown.

SMILES	Mdm2 MdmX PPI	UPR XBP1 act	CHOP UPR activ	UBC13 inh	Apaf-1 inh	Casp3 UBC13 ctr	UBC13 confirm
Cn1c(SCC(=O)c2ccccc2)ncc(C(=O)Nc2ccccc2)c1=O	.	.	.	57	.	95	53
CN(CCNC(=O)CCCOc1cc(=O)n(C)c2ccccc12)Cc1ccccc1	.	.	.	51	.	.	68
CCn1c(SCC(=O)NC2CC2)nnc1-c1ccc(F)cc1	.	.	.	.	.	/	/
C[C@@H](CSc1ccccc1)CN1CC[C@H](NC(=O)OCc2ccccc2)CCC1=O	.	.	.	.	.	/	/
C#CCOCCOCCOCCNc1nc(N2CCOCC2)nc(N2CCN(C(=O)CCCCCCCCCCNC(=O)[C@H](CO)n3cc(CCCCCN)nn3)CC2)n1	.	.	.	62	44	.	.
CCOc1ccc(OCCC(=O)N(CCC2=CCCCC2)c2c(N)n(Cc3ccccc3)c(=O)[nH]c2=O)cc1	.	.	.	.	.	/	/
COC(=O)c1ccc2c(=O)[nH]c(COC(=O)c3c(-c4ccccc4)noc3C)nc2c1	.	.	.	.	.	/	/
CC1CCCCN1CCNC(=O)c1cc2c(=O)n(C)c3ccccc3c2n1C (stereo unspecified)	.	.	.	46	.	.	46
O=C(NCCC(=O)N1CCN(S(=O)(=O)c2ccccc2Cl)CC1)Nc1ccccc1	.	.	.	.	.	/	/
COc1cccc(-c2nn(C)c3sc(C(=O)NCc4ccc5c(c4)OCO5)cc23)c1	.	.	.	.	.	/	/
Cc1cccc(C)c1OCc1nnc(SCC(=O)NCCc2ccccc2)o1	.	.	.	92	.	.	.
CC(C)(C)NC(=O)C1Cc2ccccc2CN1C(=O)Nc1ccccc1Cl (stereo unspecified)	.	.	.	.	.	/	/
COc1cccc(/C=C2\SC(=S)N(CCCC(=O)Nc3ccc(C(=O)O)cc3)C2=O)c1	.	.	.	.	.	/	/
CCCCn1c(-c2cccs2)nc2nc3ccccc3nc21	.	.	.	56	.	.	45
O=C(OCC(=O)N1CCN(C(=O)c2ccco2)CC1)c1cc(-c2ccco2)nc2ccccc12	.	.	.	.	.	/	/
COCCCNC(=S)NNC(=O)c1ccccn1	.	.	.	89	.	.	101
Cc1ccc(N(C(=O)c2snc(C(N)=O)c2N)C(C(=O)NCCC(C)C)c2ccco2)cc1 (stereo unspecified)	.	.	.	74	.	.	62
Cc1ccccc1CN1CCC(CNC(=O)C2CCCN(c3ncnc4c3nc3n4CCCCC3)C2)CC1 (stereo unspecified)	.	.	.	72	.	.	90
CCCCC(CC)CNC(=O)CC1Nc2c3ccccc3nc(=S)n2C1=O (stereo unspecified)	.	.	.	?	.	/	/
